Test results from ChEMBL document CHEMBL5712919, “ARID1A Mutations Promote P300-Dependent Endometrial Invasion through Super-Enhancer Hyperacetylation” (Cell Rep, 2020).
The source made the active and inactive calls. No cut-off for these calls is given here.

Key:
12Z [1] = assay: Inhibition of cell invasion in human 12Z cells transfected with shARID1A at 10 to 100 nM after 24 hrs by transwell invasion assay; format: functional, cell-based; conditions: dose 10-100 nM
Outline: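 12Z cells were siRNA-transfected and drug added 24 h later. At 48 h, 30,000 cells in 0.3 mg/mL Matrigel were seeded on Matrigel-coated 8 μm transwells, with serum-free medium on top and 5% FBS medium below, drug in both chambers. After 16 hr, cells were stained with calcein-AM, unmigrated cells were removed, and five fields/well were imaged and counted.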

[2] = Cytotoxicity against human 12Z cells assessed as reduction in cell viability after 6 days by crystal violet staining based assay; format: toxicity
Outline: (§1)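 12Z cells seeded at 100 cells/well and, after 24 h, treated with A-485 from 10 nM to 100 μM. After 6 days, colonies stained with crystal violet and counted.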

12Z [3] = assay: Induction of cell death in human 12Z cells transfected with shARID1A assessed as increase in ratio of dead to live cells at 100 nM after 16 hrs by Matrigel based analysis; format: functional
Outline: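 12Z cells were siRNA-transfected and drug-treated 24 h post-transfection. At 48 h, 10,000 cells in 0.3 mg/mL Matrigel were seeded on Matrigel-coated wells in serum-free medium with 100 nM A-485 or vehicle.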

12Z [4] = assay: Growth inhibition of human 12Z cells transfected with shARID1A assessed as reduction in cell viability at 0.01 to 100 uM after 72 hrs by crystal violet staining fluorescence assay; format: functional, cell-based; conditions: dose 0.01-100 µM
[5] = Cytotoxicity against human 12Z cells transfected with control shRNA assessed as reduction in cell viability after 6 days by crystal violet staining based assay; format: toxicity; outline: as §1
[6] = Cytotoxicity against human 12Z cells transfected with control shRNA assessed as reduction in cell viability at 0.01 to 100 uM after 72 hrs by crystal violet staining fluorescence assay; format: toxicity, cell-based; conditions: dose 0.01-100 µM
[7] = biological target: Histone acetyltransferase p300 (Homo sapiens) (UniProt Q09472); assay: Inhibition of P300 in human 12Z cells transfected with shARID1A assessed as affected in H3K27ac expression at 1 uM for 24 hrs by CUT and run analysis; format: cell-based
[8] = biological target: Histone acetyltransferase p300 (Homo sapiens) (UniProt Q09472); assay: Inhibition of P300 in human 12Z cells assessed as reduction in H3K27ac expression at 316 nM for 24 hrs by western blot analysis; format: cell-based
Outline: (§2)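 Histones were acid-extracted from A-485-treated 12Z cells with 0.2 N HCl in the presence of sodium butyrate. Extracts were run on a 15% SDS-PAGE gel and blotted with H3K27ac (1:1,000) and total H3 (1:2,000) antibodies, with IRDye 800CW secondary and fluorescence imaging.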

12Z [9] = assay: Inhibition of cell migration in human 12Z cells transfected with shARID1A at 31 to 316 nM after 24 hrs by Matrigel based analysis; format: functional; conditions: dose 31-316 nM, in the assay text read “culture-insert gap assay” for “Matrigel based analysis”
Outline: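 12Z cells (4,000/well) in 4-well culture inserts were transduced with control or shARID1A lentivirus (MOI 100). Serum-free medium with drug or vehicle was added after 24 hr, and inserts were removed at 16 hr. Front distances at 16 points were imaged at 0 and 24 hr, and migration was taken as the 0 h minus 24 h mean distance.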

[10] = biological target: Histone acetyltransferase p300 (Homo sapiens) (UniProt Q09472); assay: Inhibition of P300 in human 12Z cells transfected with shARID1A assessed as decrease in SERPINE1 RNA expression at 100 nM by RNA-seq analysis; format: cell-based
[11] = Cytotoxicity against human 12Z cells assessed as reduction in cell viability after 72 hrs at 0.01 to 100 uM by calcein-AM stainig based fluorescence assay; format: toxicity; conditions: dose 0.01-100 µM
Outline: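 12Z cells seeded at 4,000 cells/well, transfected 24 h later, then drug-treated 24 h after transfection for 48–72 hr. Viable cells were read after 1 h with 2 μg/mL calcein-AM as fluorescence.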

[12] = Cytotoxicity against human 12Z cells transfected with shARID1A assessed as reduction in cell viability after 6 days by crystal violet staining based assay; format: functional; conditions: 144 h; outline: as §1
[13] = biological target: Histone acetyltransferase p300 (Homo sapiens) (UniProt Q09472); assay: Inhibition of P300 in human 12Z cells transfected with shARID1A assessed as decrease in SERPINE1 RNA expression at 100 nM for 24 hrs by Western blot analysis; format: cell-based
12Z [14] = assay: Induction of anchorage-dependent cell death in human 12Z cells assessed as increase in caspase3/7 level at 100 nM after 24 hrs by caspase-Glo 3/7 assay; format: functional, cell-based
Outline: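 The Caspase-Glo 3/7 assay was run in suspension. siRNA-transfected 12Z cells (48 hr), drug-treated for 24 hr, were seeded at 10,000 cells/well on cell-repellent plates in serum-free DMEM/F12 with A-485 or vehicle. After 24 hr, Caspase-Glo reagent was added 1:1 and incubated 1 hr at 37°C before reading luminescence.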

[15] = biological target: Histone acetyltransferase p300 (Homo sapiens) (UniProt Q09472); assay: Inhibition of P300 in human 12Z cells assessed as reduction in H3K27ac expression at 0.01 to 100 uM for 24 hrs by western blot analysis; format: cell-based; conditions: dose 0.01-100 µM; outline: as §2

Histone acetyltransferase p300 (Homo sapiens), sequence (Q09472 whole entry): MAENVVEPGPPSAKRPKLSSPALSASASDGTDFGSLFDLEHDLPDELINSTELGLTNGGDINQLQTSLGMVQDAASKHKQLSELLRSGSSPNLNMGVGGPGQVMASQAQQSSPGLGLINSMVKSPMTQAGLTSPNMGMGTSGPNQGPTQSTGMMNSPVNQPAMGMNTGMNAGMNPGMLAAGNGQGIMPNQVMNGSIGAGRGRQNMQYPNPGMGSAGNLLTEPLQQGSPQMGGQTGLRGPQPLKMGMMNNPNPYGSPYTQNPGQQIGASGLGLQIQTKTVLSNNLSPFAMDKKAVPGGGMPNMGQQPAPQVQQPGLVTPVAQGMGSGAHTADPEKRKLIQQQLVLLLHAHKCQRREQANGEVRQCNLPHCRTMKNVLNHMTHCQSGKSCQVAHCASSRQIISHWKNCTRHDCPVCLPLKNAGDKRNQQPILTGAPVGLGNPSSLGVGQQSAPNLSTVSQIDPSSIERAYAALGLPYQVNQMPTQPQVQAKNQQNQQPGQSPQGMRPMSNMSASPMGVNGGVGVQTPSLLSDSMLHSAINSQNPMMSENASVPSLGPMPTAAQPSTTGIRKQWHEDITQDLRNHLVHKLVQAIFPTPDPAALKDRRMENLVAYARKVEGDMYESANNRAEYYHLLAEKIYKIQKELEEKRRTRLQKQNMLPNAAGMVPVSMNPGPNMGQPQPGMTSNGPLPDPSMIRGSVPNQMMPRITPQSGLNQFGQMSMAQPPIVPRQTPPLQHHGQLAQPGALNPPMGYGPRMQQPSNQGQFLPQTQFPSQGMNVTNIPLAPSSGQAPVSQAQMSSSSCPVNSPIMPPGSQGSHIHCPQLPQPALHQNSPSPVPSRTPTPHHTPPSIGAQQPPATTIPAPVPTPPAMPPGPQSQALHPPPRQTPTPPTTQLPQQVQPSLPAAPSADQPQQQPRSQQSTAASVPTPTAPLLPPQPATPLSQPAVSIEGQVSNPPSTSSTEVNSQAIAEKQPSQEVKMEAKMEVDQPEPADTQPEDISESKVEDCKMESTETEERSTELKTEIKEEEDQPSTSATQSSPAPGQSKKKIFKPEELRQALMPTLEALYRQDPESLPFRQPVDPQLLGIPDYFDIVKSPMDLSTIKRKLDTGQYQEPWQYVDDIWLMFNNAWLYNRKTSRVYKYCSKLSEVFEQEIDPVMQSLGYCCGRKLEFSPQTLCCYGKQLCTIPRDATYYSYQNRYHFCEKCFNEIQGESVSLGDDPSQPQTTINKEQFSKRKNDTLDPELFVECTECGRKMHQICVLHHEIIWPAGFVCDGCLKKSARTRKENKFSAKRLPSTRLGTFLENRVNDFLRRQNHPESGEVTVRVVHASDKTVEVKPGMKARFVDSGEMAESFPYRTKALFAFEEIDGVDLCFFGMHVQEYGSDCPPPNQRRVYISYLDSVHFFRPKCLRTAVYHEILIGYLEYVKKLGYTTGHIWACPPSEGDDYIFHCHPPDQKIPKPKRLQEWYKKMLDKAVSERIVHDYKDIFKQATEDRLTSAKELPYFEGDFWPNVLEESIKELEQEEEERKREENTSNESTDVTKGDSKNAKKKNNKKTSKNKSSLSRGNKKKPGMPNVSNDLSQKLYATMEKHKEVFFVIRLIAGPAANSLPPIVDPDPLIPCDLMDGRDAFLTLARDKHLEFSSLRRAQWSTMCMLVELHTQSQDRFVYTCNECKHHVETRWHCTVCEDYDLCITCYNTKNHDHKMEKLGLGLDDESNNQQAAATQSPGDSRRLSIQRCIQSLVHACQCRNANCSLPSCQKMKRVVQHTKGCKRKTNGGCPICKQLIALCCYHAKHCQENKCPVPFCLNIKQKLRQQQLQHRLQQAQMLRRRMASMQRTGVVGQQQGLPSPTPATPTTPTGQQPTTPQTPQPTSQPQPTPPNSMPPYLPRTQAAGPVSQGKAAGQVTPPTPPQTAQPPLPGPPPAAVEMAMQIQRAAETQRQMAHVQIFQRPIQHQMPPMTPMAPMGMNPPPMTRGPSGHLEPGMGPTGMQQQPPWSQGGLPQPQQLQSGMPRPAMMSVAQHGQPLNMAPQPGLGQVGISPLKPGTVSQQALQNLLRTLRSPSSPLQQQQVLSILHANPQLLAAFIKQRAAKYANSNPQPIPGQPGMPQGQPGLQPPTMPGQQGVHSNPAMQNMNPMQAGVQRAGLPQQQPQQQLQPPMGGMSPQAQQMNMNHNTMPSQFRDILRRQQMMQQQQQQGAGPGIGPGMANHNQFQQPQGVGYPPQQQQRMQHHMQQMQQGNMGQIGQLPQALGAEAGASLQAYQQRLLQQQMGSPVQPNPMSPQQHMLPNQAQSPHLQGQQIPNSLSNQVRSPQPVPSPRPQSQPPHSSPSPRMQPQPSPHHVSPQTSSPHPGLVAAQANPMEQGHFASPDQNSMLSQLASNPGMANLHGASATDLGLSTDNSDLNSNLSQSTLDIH

inhibition [7]: Active
inhibition [8]: Active
inhibition [10]: Active
inhibition [13]: Active
inhibition [15]: Active
SMILES: CNC(=O)Nc1ccc2c(c1)CC[C@@]21OC(=O)N(CC(=O)N(Cc2ccc(F)cc2)[C@@H](C)C(F)(F)F)C1=O [A-485]
inhibition (12Z [1]): Active
IC50 at 6 days [2]: 3.32 µM
Activity (12Z [3]): Active
growth inhibition (GI) (12Z [4]): Active
IC50 at 6 days [5]: 3.61 µM
Activity [6]: Toxic
inhibition (12Z [9]): Active
Activity [11]: Toxic
IC50 [12]: 5.35 µM
Activity (12Z [14]): Active
